From ChEMBL document CHEMBL3414483, “New heterocyclic hybrids of pyrazole and its bioisosteres: design, synthesis and biological evaluation as dual acting antimalarial-antileishmanial agents” (Eur J Med Chem, 2015)
pIC50: −log10 of the molar value. ≈ marks a conversion by molar mass, not a printed value.

Key:
Plasmodium falciparum = assay: Antiplasmodial activity against chloroquine-resistant Plasmodium falciparum RKL9 infected in human RBC assessed as effect on schizont maturation after 24 hrs by Geimsa staining-based assay; assay type: functional, organism-based; details: RKL9, 24 h
Summary of the method: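 P. falciparum RKL9 in continuous culture in human B(+) RBC, parasitemia adjusted to 1-1.5%, RPMI 1640 with 10% AB(+) serum. Two-fold serial dilutions, compounds in ethanol (final ≤0.5%), 24 h at 37 °C, duplicate wells. Schizonts per 100 asexual parasites counted on Giemsa smears; % schizont maturation inhibition = (1 − Nt/Nc) × 100.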

Mus musculus [1] = assay: Toxicity in mouse assessed as change in weight at 25 to 300 mg/kg, po measured for 3 days; assay type: organism-based; parameters: dose 25-300 mg/kg, route oral; details: in vivo, 72 h
Summary of the method: (§1)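 Male mice (26-32 g), six per group, fasted overnight and weighed. Compounds given orally as suspension in 1% gum acacia at 25, 50, 100, 200 and 300 mg/kg/day; vehicle control at up to 1 ml/100 g. Mortality recorded after 24 h; weight and deaths followed over 3 days post-dosing.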

Leishmania aethiopica [2] = assay: Antileishmanial activity against promastigote stage of Leishmania aethiopica after 24 hrs by alamar blue staining-based […]; assay type: functional, organism-based
Summary of the method: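 L. aethiopica promastigotes, 3 × 10^6 per well, given compounds from DMSO stocks in three-fold dilutions at 10 to 0.04 µg/ml (final DMSO ≤0.1%), in duplicate, at room temperature (21 ± 1 °C). Alamar blue (resazurin) was added after 24 h and absorbance read 48 h later at 540 and 630 nm. Negative control was parasites, medium and DMSO.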

Mus musculus [3] = assay: Toxicity in mouse up to 100 mg/kg administered via parenteral route; assay type: organism-based; parameters: dose 100 mg/kg; details: in vivo
Summary of the method: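 Groups of six mice received intraperitoneal doses of 10, 25, 50, 75 and 100 mg/kg, with propylene glycol as the vehicle control.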

Leishmania aethiopica [4] = assay: Antileishmanial activity against amastigote stage of Leishmania aethiopica after 72 hrs by resazurin staining-based fluorescence assay; assay type: functional, organism-based
Summary of the method: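 Axenic L. aethiopica amastigotes (50 µl of 2 × 10^7 cells/ml) exposed to serial dilutions at final 0.04–10 µg/ml for 72 h at 31 °C, humidified, 5% CO₂. Resazurin was added at 68 h and fluorescence read at 72 h (ex 530/em 590 nm). EC50 from sigmoidal dose–response fits, mean ± SD of triplicate experiments run in duplicate. Controls were medium alone and 1% DMSO.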

[5] = Toxicity in po dosed mouse; assay type: organism-based; details: in vivo; summary of the method: as §1
Plasmodium berghei [6] = assay: Antimalarial activity against Plasmodium berghei str. ANKA infected in Swiss albino mouse assessed as supression of parasitemia at 0.048 mmol/kg/day, po qd for 3 days by microscopic analysis relative to control; assay type: functional
Summary of the method: (§2)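 Four-day suppressive test. Mice were infected iv on day 0 with 0.2 ml of 2 × 10^7 P. berghei ANKA-parasitized erythrocytes from a donor mouse, diluted in saline. From 2 h post-infection they were dosed orally at 0.048 mmol/kg/day for days 0–3, five mice per group. The vehicle was 7% Tween and 3% ethanol in water. On day 4, Giemsa smears were scored over 5 fields of about 100 RBC each. Suppression was calculated relative to the vehicle group, taken as 100%.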

Plasmodium berghei [7] = assay: Antimalarial activity against Plasmodium berghei str. ANKA infected in Swiss albino mouse assessed as parasitemia at 0.048 mmol/kg/day, po qd […] by microscopic analysis relative to control; assay type: functional; summary of the method: as §2
Mus musculus [8] = assay: Toxicity in mouse assessed as death at 25 to 300 mg/kg, po measured for 3 days; assay type: organism-based; parameters: dose 25-300 mg/kg, route oral; details: in vivo, 72 h; summary of the method: as §1
Plasmodium berghei [9] = assay: Antimalarial activity against Plasmodium berghei str. ANKA infected in Swiss albino mouse assessed as survival at 0.048 mmol/kg/day, po qd for 3 days by microscopic analysis relative to control; assay type: functional
Summary of the method: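 P. berghei ANKA infected mice, 4-day suppressive test. Day 0: 0.2 ml of 2 x 10^7 parasitized erythrocytes given i.v. (donor blood, 20-30% parasitemia, diluted in saline). Oral dosing at 0.048 mmol/kg/day from 2 h post-infection, then days 1-3 at 24 h intervals. Vehicle 7% Tween, 3% ethanol in water. Five mice/group. Survival time recorded per mouse; mean compared with vehicle group.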

Leishmania aethiopica [10] = assay: Ratio of miltefosine IC50 to compound IC50 for promastigote stage of Leishmania aethiopica; assay type: functional
Leishmania aethiopica [11] = assay: Ratio of amphotericin IC50 to compound IC50 for promastigote stage of Leishmania aethiopica; assay type: functional

SMILES | pIC50 (Plasmodium falciparum) | Activity (Mus musculus [1]) | IC50 (Leishmania aethiopica [2]) [µg/mL] | Activity (Mus musculus [3]) | IC50 (Leishmania aethiopica [4]) [µg/mL] | MTD [5] [mg/kg] | Activity (Plasmodium berghei [6]) [%] | Activity (Plasmodium berghei [7]) [%] | Activity (Mus musculus [8]) | Survival (Plasmodium berghei [9]) [days] | Ratio IC50 (Leishmania aethiopica [10]) | Ratio IC50 (Leishmania aethiopica [11])
CC(=O)N1N=C(c2ccccc2)CC1c1cn(-c2ccc(Br)cc2)nc1-c1ccc(C)cc1 (stereo unspecified) | 7.43 | Non-toxic | 3.02 (≈ 6.05 µM) | Non-toxic | 2.77 (≈ 5.55 µM) | 300 | 96.51 | 3 | Non-toxic | 16.4 | – | –
Cc1ccc(-n2cc(/C=N/N=C3/SCC(=O)N3c3ccccc3)c(-c3ccc([N+](=O)[O-])cc3)n2)cc1 | 7.40 | Non-toxic | 0.0201 (≈ 0.0405 µM) | Non-toxic | 0.28 (≈ 0.564 µM) | 300 | 96.51 | 3 | Non-toxic | 16.62 | – | –
O=C(/C=C/c1cn(-c2ccc(Br)cc2)nc1-c1ccc([N+](=O)[O-])cc1)c1ccccc1 | 7.41 | Non-toxic | 1.08 (≈ 2.28 µM) | Non-toxic | 1.22 (≈ 2.57 µM) | 300 | 96.51 | 3 | Non-toxic | 16.22 | – | –
Cc1ccc(-n2cc(/C=N/NC(=S)Nc3ccccc3)c(-c3ccc([N+](=O)[O-])cc3)n2)cc1 | 7.42 | Non-toxic | 0.0241 (≈ 0.0528 µM) | Non-toxic | 0.23 (≈ 0.504 µM) | 300 | 94.19 | 5 | Non-toxic | 14 | – | –
O=C1CS/C(=N/N=C/c2cn(-c3ccc(Br)cc3)nc2-c2ccc([N+](=O)[O-])cc2)N1c1ccccc1 | 7.41 | Non-toxic | 0.0224 (≈ 0.0399 µM) | Non-toxic | 0.19 (≈ 0.338 µM) | 300 | 97.67 | 2 | Non-toxic | 16.44 | – | –
CC(=O)N(C1=NN(C(C)=O)C(c2cn(-c3ccc(Br)cc3)nc2-c2ccc([N+](=O)[O-])cc2)S1)c1ccccc1 (stereo unspecified) | – | Non-toxic | 0.0142 (≈ 0.0235 µM) | Non-toxic | 0.13 (≈ 0.215 µM) | 300 | 86.05 | 12 | Non-toxic | 16.86 | 225 | 3
Cc1ccc(-c2nn(-c3ccc(C)cc3)cc2/C=N/N=c2/scc(-c3ccc(Br)cc3)n2-c2ccccc2)cc1 | 7.38 | Non-toxic | 0.0311 (≈ 0.0514 µM) | Non-toxic | 0.3 (≈ 0.496 µM) | 300 | 97.67 | 2 | Non-toxic | 16.84 | – | –
O=[N+]([O-])c1ccc(-c2nn(-c3ccc(Br)cc3)cc2C2CC(c3ccccc3)=NN2)cc1 (stereo unspecified) | 7.38 | Non-toxic | 2.12 (≈ 4.35 µM) | Non-toxic | 1.11 (≈ 2.27 µM) | 300 | 95.35 | 4 | Non-toxic | 17.6 | – | –
Cc1ccc(-c2nn(-c3ccc(Br)cc3)cc2C2CC(c3ccccc3)=NN2c2ccccc2)cc1 (stereo unspecified) | – | – | 2.91 (≈ 5.46 µM) | – | 1.24 (≈ 2.32 µM) | – | 74.42 | 22 | – | 10.64 | – | –
O=[N+]([O-])c1ccc(-c2nn(-c3ccc(Br)cc3)cc2/C=N/NC(=S)Nc2ccccc2)cc1 | 7.42 | Non-toxic | 0.0214 (≈ 0.041 µM) | Non-toxic | 0.21 (≈ 0.403 µM) | 300 | 94.19 | 5 | Non-toxic | 14.84 | – | –
CCC(=O)N1N=C(c2ccccc2)CC1c1cn(-c2ccc(C)cc2)nc1-c1ccc(C)cc1 (stereo unspecified) | – | – | 1.6 (≈ 3.57 µM) | – | 1.02 (≈ 2.27 µM) | – | 55.81 | 38 | – | 8.84 | – | –
CC(=O)N1N=C(c2ccccc2)CC1c1cn(-c2ccc(C)cc2)nc1-c1ccc(C)cc1 (stereo unspecified) | – | – | 3.05 (≈ 7.01 µM) | – | 2.31 (≈ 5.32 µM) | – | 79.07 | 18 | – | 10.08 | – | –
Cc1ccc(-c2nn(-c3ccc(Br)cc3)cc2/C=N/NC(=S)Nc2ccccc2)cc1 | – | – | 3.62 (≈ 7.39 µM) | – | 2.41 (≈ 4.91 µM) | – | 65.12 | 30 | – | 8.84 | – | –
Cc1ccc(-c2nn(-c3ccc(C)cc3)cc2C2CC(c3ccccc3)=NN2)cc1 (stereo unspecified) | – | – | 2.84 (≈ 7.25 µM) | – | 2.37 (≈ 6.04 µM) | – | 65.12 | 30 | – | 7.62 | – | –
O=[N+]([O-])c1ccc(-c2nn(-c3ccc(Br)cc3)cc2/C=N/N=c2/scc(-c3ccc(Br)cc3)n2-c2ccccc2)cc1 | – | – | 2.9 (≈ 4.14 µM) | – | 1.07 (≈ 1.53 µM) | – | 67.44 | 28 | – | 12.26 | – | –
Cc1ccc(-c2nn(-c3ccc(C)cc3)cc2/C=N/NC(=S)Nc2ccccc2)cc1 | – | – | 3.01 (≈ 7.08 µM) | – | 2.26 (≈ 5.31 µM) | – | 60.47 | 34 | – | 9.23 | – | –
Cc1ccc(-n2cc(/C=N/N=c3/scc(-c4ccc(Br)cc4)n3-c3ccccc3)c(-c3ccc([N+](=O)[O-])cc3)n2)cc1 | – | – | 3.11 (≈ 4.9 µM) | – | 1.78 (≈ 2.8 µM) | – | 74.42 | 22 | – | 12.12 | – | –
Cc1ccc(-c2nn(-c3ccc(Br)cc3)cc2/C=N/N=C2/SCC(=O)N2c2ccccc2)cc1 | 7.44 | Non-toxic | 0.0341 (≈ 0.0643 µM) | Non-toxic | 0.32 (≈ 0.603 µM) | 300 | 95.35 | 4 | Non-toxic | 16.86 | – | –
Cc1ccc(-n2cc(C=O)c(-c3ccc([N+](=O)[O-])cc3)n2)cc1 | – | – | 3.64 (≈ 11.9 µM) | – | 1.56 (≈ 5.08 µM) | – | 62.79 | 32 | – | 7.28 | – | –
